Laboratory results reported in ChEMBL document CHEMBL3585278, “Effect of deuteration on metabolism and clearance of Nerispirdine (HP184) and AVE5638” (Bioorg Med Chem, 2015).

How the values were obtained:
[1] = system: Liver microsome; assay: Drug metabolism in human liver microsomes assessed as metabolic reaction rate at 10 uM measured up to 3 hrs by LC-MS/MS analysis; type: ADME
How it was run: (§1)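 Human liver S9 fraction, liver microsomes or hepatocytes were incubated with substrate or its deuterated analogue at 1 and 10 µM, with or without an NADPH-generating system. Substrate depletion over time was followed. Reaction rate was given as nmol/min/mg for S9 and microsomes, and nmol/min per 10^6 cells for hepatocytes.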

[2] = system: Hepatocyte; assay: Drug metabolism in human hepatocytes assessed as metabolic reaction rate at 1 uM measured per 10^6 cells up to 3 hrs by LC-MS/MS analysis; type: ADME, cell-based; how it was run: as §1
[3] = system: Liver; assay: Drug metabolism in human liver S9 fraction assessed as metabolic reaction rate at 10 uM measured up to 3 hrs by LC-MS/MS analysis; type: ADME, subcellular; conditions: s9, 3 h; how it was run: as §1
[4] = system: Hepatocyte; assay: Drug metabolism in human hepatocytes assessed as metabolic reaction rate at 10 uM measured per 10^6 cells up to 3 hrs by LC-MS/MS analysis; type: ADME, cell-based; how it was run: as §1
[5] = system: Liver; assay: Drug metabolism in human liver S9 fraction assessed as metabolic reaction rate at 1 uM measured up to 3 hrs by LC-MS/MS analysis; type: ADME, subcellular; conditions: s9, 3 h; how it was run: as §1
[6] = system: Liver microsome; assay: Drug metabolism in human liver microsomes assessed as metabolic reaction rate at 1 uM measured up to 3 hrs by LC-MS/MS analysis; type: ADME; how it was run: as §1
[7] = system: Liver microsome; assay: Clearance in human liver microsomes assessed as initial mean metabolism rate at 5 uM at protein concentration of 0.25 mg/ml measured per mg protein up to 30 mins by LC-MS/MS analysis; type: ADME; conditions: 0.5 h
How it was run: (§2)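 Human liver microsomes at 0.25, 0.5 or 1 mg protein/mL were incubated with 5 µM substrate (parent or d14 analogue). Aliquots taken at several times up to 30 min were assayed by LC–MS/MS for parent and N-depropylated metabolite. Initial mean metabolism rate was given as nmol/min/mg protein.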

[8] = system: Rattus norvegicus; assay: In vivo drug metabolism in Sprague-Dawley rat assessed as 1-(3-fluoropyridin-4-ylamino)-1H-indole-3-carboxylic acid formation at 20 mg/kg, po up to 48 hrs by LC-MS/MS analysis; type: ADME, organism-based
How it was run: (§3)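 Male Sprague–Dawley rats, 5 per compound, were dosed orally at 20 mg/kg with parent or d14 analogue. Plasma collected at several times up to 48 h was analysed by LC–MS/MS for parent, N-depropylated metabolite and carboxylic acid metabolite, giving concentration–time profiles.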

[9] = system: Liver microsome; assay: Clearance in human liver microsomes assessed as initial mean metabolism rate at 5 uM at protein concentration of 0.5 mg/ml measured per mg protein up to 30 mins by LC-MS/MS analysis; type: ADME; conditions: 0.5 h; how it was run: as §2
[10] = system: Liver microsome; assay: Drug metabolism in human liver microsomes assessed as 1-(3-fluoropyridin-4-ylamino)-1H-indole-3-carboxylic acid-d4 formation at 5 uM up to 30 mins by LC-MS/MS analysis
[11] = system: Hepatocyte; assay: Drug metabolism in human hepatocytes assessed as 1-(3-fluoropyridin-4-ylamino)-1H-indole-3-carboxylic acid formation at 2 to 10 uM up to 24 hrs by LC-MS/MS analysis; type: ADME, cell-based
How it was run: (§4)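 Plated human hepatocytes (two preparations) were incubated with parent or d14 analogue at 2 or 10 µM. Aliquots taken at several times up to 24 h were assayed by LC–MS/MS for parent, N-depropylated metabolite and carboxylic acid metabolite. Clearance was expressed as mL/h per 10^6 cells.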

[12] = system: Hepatocyte; assay: Clearance in human hepatocytes at 2 uM measured per 10^6 cells up to 24 hrs by LC-MS/MS analysis; type: ADME, cell-based; how it was run: as §4
[13] = AUC in Sprague-Dawley rat at 20 mg/kg, po by LC-MS/MS analysis; type: ADME, organism-based; conditions: in vivo
How it was run: (§5)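 Male Sprague–Dawley rats (5 per compound) received 20 mg/kg orally of parent or d14 analogue. Plasma was sampled at several times up to 48 h and assayed by LC–MS/MS. Tmax is reported with a range; Cmax, AUClast, AUC and t1/2 were derived from plasma concentration–time data.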

[14] = system: Hepatocyte; assay: Drug metabolism in human hepatocytes assessed as 1-(3-fluoropyridin-4-ylamino)-1H-indole-3-carboxylic acid-d4 formation at 2 to 10 uM up to 24 hrs by LC-MS/MS analysis; type: ADME, cell-based; how it was run: as §4
[15] = Cmax in Sprague-Dawley rat at 20 mg/kg, po by LC-MS/MS analysis; type: ADME, organism-based; parameters: dose 20 mg/kg, route oral; conditions: in vivo; how it was run: as §5
[16] = system: Liver microsome; assay: Clearance in human liver microsomes assessed as initial mean metabolism rate at 5 uM at protein concentration of 1 mg/ml measured per mg protein up to 30 mins by LC-MS/MS analysis; type: ADME; conditions: 0.5 h; how it was run: as §2
[17] = AUClast in Sprague-Dawley rat at 20 mg/kg, po by LC-MS/MS analysis; type: ADME, organism-based; parameters: dose 20 mg/kg, route oral, time 0 - last; conditions: in vivo; how it was run: as §5
[18] = system: Hepatocyte; assay: Clearance in human hepatocytes at 10 uM measured per 10^6 cells up to 24 hrs by LC-MS/MS analysis; type: ADME, cell-based; how it was run: as §4
[19] = Tmax in Sprague-Dawley rat at 20 mg/kg, po by LC-MS/MS analysis; type: ADME, organism-based; conditions: in vivo; how it was run: as §5
[20] = system: Rattus norvegicus; assay: In vivo drug metabolism in Sprague-Dawley rat assessed as 1-(3-fluoropyridin-4-ylamino)-1H-indole-3-carboxylic acid-d4 formation at 20 mg/kg, po up to 48 hrs by LC-MS/MS analysis; type: ADME, organism-based; how it was run: as §3
[21] = Half-life in Sprague-Dawley rat at 20 mg/kg, po by LC-MS/MS analysis; type: ADME, organism-based; conditions: in vivo; how it was run: as §5
[22] = system: Rattus norvegicus; assay: In vivo drug formation in Sprague-Dawley rat treated with Nerispirdine at 20 mg/kg, po up to 48 hrs by LC-MS/MS analysis; type: ADME, organism-based; how it was run: as §3
[23] = system: Liver microsome; assay: Drug formation in human liver microsomes treated with Nerispirdine at 5 uM up to 30 mins by LC-MS/MS analysis
[24] = system: Hepatocyte; assay: Drug formation in human hepatocytes treated with Nerispirdine at 2 to 10 uM up to 24 hrs by LC-MS/MS analysis; type: ADME, cell-based; how it was run: as §4
[25] = system: Hepatocyte; assay: Drug formation in human hepatocytes treated with (3-Fluoro-pyridin-4-yl)-(3-methyl-indol-1-yl)-propylamine-d14 at 2 to 10 uM up to 24 hrs by LC-MS/MS analysis; type: ADME, cell-based; how it was run: as §4
[26] = system: Rattus norvegicus; assay: In vivo drug formation in Sprague-Dawley rat treated with (3-Fluoro-pyridin-4-yl)-(3-methyl-indol-1-yl)-propylamine-d14 at 20 mg/kg, po up to 48 hrs by LC-MS/MS analysis; type: ADME, organism-based; how it was run: as §3
[27] = system: Liver microsome; assay: Drug formation in human liver microsomes treated with (3-Fluoro-pyridin-4-yl)-(3-methyl-indol-1-yl)-propylamine-d14 formation at 5 uM up to 30 mins by LC-MS/MS analysis
[28] = system: Hepatocyte; assay: Drug metabolism in human hepatocytes assessed as N-(3-fluoropyridin-4-yl)-3-methyl-1H-indol-1-amine formation at 2 to 10 uM up to 24 hrs by LC-MS/MS analysis; type: ADME, cell-based; how it was run: as §4
[29] = system: Rattus norvegicus; assay: In vivo drug metabolism in Sprague-Dawley rat assessed as (3-Fluoro-pyridin-4-yl)-(3-methyl-indol-1-yl)-amine-d7 formation at 20 mg/kg, po up to 48 hrs by LC-MS/MS analysis; type: ADME, organism-based; how it was run: as §3
[30] = system: Liver microsome; assay: Drug metabolism in human liver microsomes assessed as N-(3-fluoropyridin-4-yl)-3-methyl-1H-indol-1-amine formation at 5 uM up to 30 mins by LC-MS/MS analysis
[31] = system: Rattus norvegicus; assay: In vivo drug metabolism in Sprague-Dawley rat assessed as N-(3-fluoropyridin-4-yl)-3-methyl-1H-indol-1-amine formation at 20 mg/kg, po up to 48 hrs by LC-MS/MS analysis; type: ADME, organism-based; how it was run: as §3

`NCc1cccc(C2CCN(C(=O)c3ccc(C#Cc4ccccc4F)o3)CC2)c1` showed a Drug metabolism [1] of 0.0215 nmol/min/mg, a Drug metabolism [2] of 0.0143 nmol/min/10^6 cells and a Drug metabolism [3] of 0.0238 nmol/min/mg. For the same compound, the Drug metabolism [4] was 0.016 nmol/min/10^6 cells, the Drug metabolism [5] was 0.0219 nmol/min/mg and the Drug metabolism [6] was 0.0201 nmol/min/mg.
In the case of `[2H]c1cc2c(C([2H])([2H])[2H])c([2H])n(N(c3ccncc3F)C([2H])([2H])C([2H])([2H])C([2H])([2H])[2H])c2c([2H])c1[2H]`, the metabolism rate [7] is reported as 0.42 nmol/min/mg, the Drug metabolism [8] is reported as “metabolite_detected” and the metabolic rate [9] is reported as 0.638 nmol/min/mg. The Drug metabolism [10] was “metabolite_notdetected”, the Drug metabolism [11] was “metabolite_detected” and the CLint [12] was 0.572 mL/h/10^6 cells. The AUC [13] was 3800 ng·h/mL, the Drug metabolism [14] was “metabolite_detected” and the Cmax [15] was 971 ng/mL. It also gave a metabolic rate [16] of 0.217 nmol/min/mg, an AUC(0-t) [17] of 3670 ng·h/mL and a CLint [18] of 0.196 mL/h/10^6 cells. The Tmax [19] was 30 min, the Drug metabolism [20] was “metabolite_detected” and the half-life [21] was 666 min.
`[2H]C([2H])(N)c1cccc(C2CCN(C(=O)c3ccc(C#Cc4ccccc4F)o3)CC2)c1` showed a Drug metabolism [1] of 0.0045 nmol/min/mg, a Drug metabolism [2] of 0.0143 nmol/min/10^6 cells and a Drug metabolism [3] of 0.0043 nmol/min/mg. For the same compound, the Drug metabolism [4] was 0.0081 nmol/min/10^6 cells, the Drug metabolism [5] was 0.0081 nmol/min/mg and the Drug metabolism [6] was 0.0048 nmol/min/mg.
For `Cc1cn(Nc2ccncc2F)c2ccccc12`, the Drug metabolism [22] was “metabolite_detected”, the Drug metabolism [23] was “metabolite_detected” and the Drug metabolism [24] was “metabolite_detected”.
For `[2H]c1cc2c(C([2H])([2H])[2H])c([2H])n(Nc3ccncc3F)c2c([2H])c1[2H]`, the Drug metabolism [25] was “metabolite_detected”, the Drug metabolism [26] was “metabolite_detected” and the Drug metabolism [27] was “metabolite_detected”.
For `O=C(O)c1cn(Nc2ccncc2F)c2ccccc12`, the Drug metabolism [22] was “metabolite_detected” and the Drug metabolism [24] was “metabolite_detected”.
For `[2H]c1cc2c(C(=O)O)c([2H])n(Nc3ccncc3F)c2c([2H])c1[2H]`, the Drug metabolism [25] was “metabolite_detected” and the Drug metabolism [26] was “metabolite_detected”.
For `CCCN(c1ccncc1F)n1cc(C)c2ccccc21` [NERISPIRDINE], the metabolism rate [7] was 1.15 nmol/min/mg, the metabolic rate [9] was 0.346 nmol/min/mg and the Drug metabolism [28] was “metabolite_detected”. The Drug metabolism [29] was “metabolite_detected”, the CLint [12] was 0.415 mL/h/10^6 cells and the AUC [13] was 4180 ng·h/mL. For the same compound, the Cmax [15] was 822 ng/mL, the metabolic rate [16] was 0.253 nmol/min/mg and the AUC(0-t) [17] was 4070 ng·h/mL. The Drug metabolism [30] was “metabolite_detected”, the CLint [18] was 0.2 mL/h/10^6 cells and the Tmax [19] was 60 min. The Drug metabolism [31] was “metabolite_detected” and the half-life [21] was 612 min.
